In publication PMC5679012 (Chemistry (Weinheim an der Bergstrasse, Germany), 2017):

Experiment: CO release kinetics by increase of fluorescence intensity in DMSO/PBS
Type: physicochemical
Conditions: fluorescence increase (450 nm); 100 μM; DMSO/PBS (pH = 7.4) 4:1, 37 °C
Summary of the method: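 Test compounds of scaffolds I and II were dissolved in DMSO/PBS (pH 7.4, 4:1) at 100 μM final and held at 37 °C. CO release was tracked as the rise in fluorescence intensity at 450 nm, read at successive time points. Each experiment was repeated three times independently.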

t1/2, half-life for CO release: ~12 min
SMILES: C#CC(C)(C)NC(=O)C1=C2C(=C(c3ccccc3)C1=O)c1cccc3cccc2c13 [BW-CO-111]
k, CO release rate: 3.31 ± 0.28 h⁻¹
